Compound activity (PubChem BioAssay)
Calb FLC = C. albicans growth modulation with fluconazole. growth inhibition, % (no concentration beside the values). 300,000 tested, 0.57% active. AID 1979. C. albicans CaCi-2 (fluconazole-resistant clinical isolate) + fluconazole, Alamar Blue growth, 48 h;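 active = growth inhibition above about 58% in most replicates, limit read from the data, passing the limit was not always enough; inconclusive = exactly half the replicates above a set limit; inactive = most replicates below a set limit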;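 note: all wells also contain fluconazole at 8 µg/ml as a sub-toxic cotreatment; 0% = median of DMSO wells and 100% = median of geldanamycin control wells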
GalR3 antag = blocks the human galanin receptor 3. O60755. HEK293 GalR3-CNG cAMP membrane potential fluorescence; galR3 body fused to GalR1 C-terminus. inhibition, % at 3 µM. 360,000 tested, 0.44% active. AID 651719;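 active = inhibition above the screen-wide average plus 3 SD, cut at about 13% in these data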;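 note: forskolin and galanin both at EC90 stimulate the cells; cAMP rise reported by CNG channel membrane potential dye signal; 0% = forskolin plus galanin with DMSO and 100% = forskolin alone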
Target sequence (O60755 1-299 limits assumed): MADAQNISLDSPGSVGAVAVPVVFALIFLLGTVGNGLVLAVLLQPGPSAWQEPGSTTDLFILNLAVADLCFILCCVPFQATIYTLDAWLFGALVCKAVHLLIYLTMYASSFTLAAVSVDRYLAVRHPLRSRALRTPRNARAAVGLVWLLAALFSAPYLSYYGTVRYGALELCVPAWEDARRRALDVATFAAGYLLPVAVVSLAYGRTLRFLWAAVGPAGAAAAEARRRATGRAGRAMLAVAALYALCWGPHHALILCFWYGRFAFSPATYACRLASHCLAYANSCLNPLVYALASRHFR
Efflux pump mplx = blocks antifungal efflux pumps in multiplex yeast assay. S. cerevisiae Candida pump triplex, Nile Red efflux. inhibition, % at 10 µM. 330,000 tested, 0.44% active;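 active = plate passing quality check with inhibition over a set limit, or well fluorescence over plate mean plus 4 SD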;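 note: Nile Red retained in pooled yeast measured as flow cytometry median fluorescence; 0% = buffer negative control and 100% = Enniatin B positive control; higher means more Nile Red kept so more efflux inhibition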
TAG inh = inhibitors of triacylglycerol accumulation. H9c2 cells, Nile Red lipid (TAG) fluorescence; cells loaded with 200 µM oleic acid. inhibition, % at 12.5 µM. 230,000 tested, 0.66% active;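 active = pattern-corrected inhibition of lipid staining of at least 50% with the nuclear-stain viability signal not falling by more than 50%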;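 note: 0% = DMSO wells and 100% = triacsin C control wells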
MC4R ag barr = activates human MC4R beta-arrestin recruitment. P32245. U2OS MC4R beta-arrestin complementation, luminescence; percent of melanotan II response, DMSO zero. activation, % at 8.9 µM. 360,000 tested, 0.98% active;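 active = activation above a per-plate cutoff, the mean activation of sample wells on that plate plus 3 SD, cut at about 8% in these data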
Target sequence (P32245 whole entry, looked up): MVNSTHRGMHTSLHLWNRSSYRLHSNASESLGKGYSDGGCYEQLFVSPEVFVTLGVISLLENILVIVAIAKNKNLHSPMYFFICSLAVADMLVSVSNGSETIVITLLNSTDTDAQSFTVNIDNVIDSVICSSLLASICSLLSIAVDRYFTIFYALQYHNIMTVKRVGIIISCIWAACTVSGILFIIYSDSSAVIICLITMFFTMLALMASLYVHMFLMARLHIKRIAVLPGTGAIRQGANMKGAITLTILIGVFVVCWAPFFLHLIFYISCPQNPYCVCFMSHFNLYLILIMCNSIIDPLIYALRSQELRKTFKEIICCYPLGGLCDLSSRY
MC4R antag cAMP = antagonists of human melanocortin 4 receptor (MC4R); P32245; MC4R-expressing cells, MTII-stimulated cAMP, LANCE TR-FRET; inhibition, % at 6.5 µM; 360,000 tested, 0.48% active;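 active = inhibition above its plate's cutoff, the mean of tested wells on that plate plus 3 SD, cut at about 29% in these data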;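 note: 0% = Melanotan II alone and 100% = Melanotan II plus saturating MCL0020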
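System – human MC4R-expressing U2OS cells · Also added – Melanotan II · Dosing – one concentration, 6.5 µM nominal · Timing – 30-min compound, 1-h challenge, 1-h detection, room temperature · Measured by – Eu-cAMP/anti-cAMP TR-FRET, emission 671 nm · Replicates – singlicate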
Yeast cmpd fluor = flagged as fluorescent in efflux inhibitor counter-screen; S. cerevisiae AD/pABC3, compound fluorescence, flow cytometry; 1,700 tested, 4% active; shares compounds with Efflux pump mplx; fluorescence ratio to DMSO, % at 10 µM;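 active = fluorescence ratio to DMSO above its plate's cutoff, the plate mean ratio plus 5 SD, cut at about 210% in these data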;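 note: unstained yeast with no Nile Red so the signal is compound autofluorescence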
Mdr1 pump inh = inhibitors of Candida albicans Mdr1 efflux pump. shares compounds with Efflux pump mplx. 1,700 tested, 1% active. S. cerevisiae AD/CaMDR1, Nile Red efflux, flow cytometry. inhibition, % at 10 µM; in the data active = inhibition above about 26%;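 note: 0% = DMSO vehicle and 100% = reference inhibitor; higher means more Nile Red retained so more efflux inhibition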
Cdr2 pump inh = inhibitors of Candida albicans Cdr2 efflux pump | shares compounds with Efflux pump mplx | S. cerevisiae AD/CaCDR2, Nile Red retention, flow cytometry | Nile Red retention ratio vs DMSO, % at 10 µM | 1,700 tested, 4% active; in the data active = Nile Red retention ratio vs DMSO above about 190%;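 note: higher ratio means more blocking of Cdr2 efflux of the dye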
CaCdr1 efflux inh = inhibitors of Candida albicans Cdr1 efflux pump; inhibition, % at 10 µM; shares compounds with Efflux pump mplx; AID 588522; 1,700 tested, 1% active; S. cerevisiae AD/CaCDR1, Nile Red efflux, flow cytometry;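 active = inhibition above the screen-wide mean plus twice its standard deviation, cut at about 32% in these data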
Active calls of the source: *; ? = inconclusive; · = not tested or not shown. Hits are enriched below; roughly 2.9% of the tested compounds scored in any of these assays.

SMILES | Calb FLC | GalR3 antag | Efflux pump mplx | TAG inh | MC4R ag barr | MC4R antag cAMP | Yeast cmpd fluor | Mdr1 pump inh | Cdr2 pump inh | CaCdr1 efflux inh
Cc1ccc(/C=c2\sc3nc(-c4ccccc4Br)nn3c2=O)o1 | 1.2 | -2.4 | -0.2 | -2.9 | 1.2 | 1.9 | 99.0 | -0.2 | 109.4 | 0.0
COCc1cc(N2CCNC[C@H]2C)ccc1N1CCN(Cc2ccccc2)[C@@H](C)C1 | · | -7.5 | · | · | · | · | · | · | · | ·
CC(=O)c1ccc(Nc2nc(C(N)Cc3ccc(C(F)(F)F)cc3)cs2)cc1 (configuration not stated) | · | -4.2 | · | 26.0 | 7.2 | 8.7 | · | · | · | ·
O=C(NCC(c1ccco1)N1CCCC1)c1cccc(S(=O)(=O)N2CCc3ccccc32)c1 (configuration not stated) | · | -4.5 | · | 11.3 | -1.5 | 3.0 | · | · | · | ·
Cc1cc(C)n2nc(C(=O)OCC(=O)NNC(=O)c3ccccc3)nc2n1 | · | 0.4 | -0.2 | 9.3 | -0.3 | 4.2 | · | · | · | ·
COc1ccc(NC(=O)C2OC3OC(C)(C)OC3C3OC(C)(C)OC23)cc1 (configuration not stated) | -6.7 | -0.8 | 1.5* | · | -2.0 | -0.8 | 101.2 | 0.1 | 120.1 | 0.1
CCOc1ccccc1C(C(=O)NCCOC)N(CCOC)C(=O)Cn1nnc2ccccc21 (configuration not stated) | 2.6 | -4.5 | 0.1 | 9.1 | -0.6 | 4.8 | · | · | · | ·
OC[C@H]1O[C@@H](c2nc(-c3cccc4ccccc34)no2)[C@H](O)[C@@H]1O | · | -5.0 | · | 2.8 | 1.1 | 3.2 | · | · | · | ·
CCC1(C(=O)c2ccc(Cl)cc2)C2c3ccccc3OC(=O)C21C(=O)Nc1ccccc1 (configuration not stated) | ? | -8.0 | 1.8* | · | 5.4 | 5.4 | 83.7 | -0.2 | 106.0 | 0.3
CCOC(=O)N1CCN(C(C(=O)NC2CCCC2)c2cccc(OC)c2OC)CC1 (configuration not stated) | · | -4.4 | · | · | · | · | · | · | · | ·
O=Cc1ccc2ccc3cccnc3c2n1 | 2.2 | -6.2 | 0.1 | · | -1.8 | 5.3 | · | · | · | ·
CCC(Sc1nc2ccccc2[nH]1)C(=O)Nc1ccc(NC(C)=O)cc1 (configuration not stated) | -8.5 | -2.3 | 0.7* | 2.8 | -2.4 | -3.3 | 103.4 | -0.3 | 90.9 | -0.1
O=C(c1cc2c(ccc3ccccc32)o1)N1CCN(c2ncc(C(F)(F)F)cc2Cl)CC1 | -7.8 | -1.2 | 51.7* | 0.8 | -0.6 | 3.2 | 101.8 | -0.3 | 93.0 | 0.0
Cc1ccc(NC(=O)c2ccc(=O)[nH]c2)cc1S(=O)(=O)N1CCCCCC1 | · | -6.4 | 0.1 | 3.4 | -1.8 | 9.6 | · | · | · | ·
O=C(NC(Cc1ccccc1)C(=O)O)c1ccc(S(=O)(=O)N2CCCCC2)cc1 (configuration not stated) | 0.3 | -1.9 | 6.7* | · | -0.3 | 8.0 | 114.1 | 0.2 | 102.9 | -0.1
Cc1cccn2c(=O)c3cc(S(=O)(=O)c4ccc(F)cc4)c(=N)n(Cc4ccco4)c3nc12 | 1.0 | -1.1 | 0.6* | 17.8 | -0.1 | -13.0 | 105.8 | -0.2 | 113.8 | -0.1
O=C1/C(=C\c2ccco2)CCC/C1=C\c1ccco1 | -10.5 | 3.6 | 60.2* | · | 2.3 | 5.2 | 98.3 | 0.1 | 105.1 | 0.2
Cc1cc(NC(=O)CCC(=O)N(Cc2ccco2)C(C(=O)NC2CCCCC2)c2ccccc2)no1 (configuration not stated) | 6.4 | -4.3 | 0.1 | · | 1.6 | 13.3 | 104.5 | -0.1 | 118.5 | 0.0
CN1CCN(Cc2cc(Cl)c3cccnc3c2OC(=O)c2cccs2)CC1 | 2.4 | 0.1 | 11.1* | · | -1.4 | -5.9 | 96.6 | -0.3 | 97.7 | -0.1
N=c1c(C(=O)NCCc2ccccc2)cc2c(=O)n3ccccc3nc2n1Cc1ccco1 | 2.7 | -7.0 | 0.0 | · | -4.4 | -64.0 | · | · | · | ·
COc1ccc(CCC(C)NCc2ccc(Cl)c(Cl)c2)cc1 (configuration not stated) | 8.9 | -3.7 | -0.3 | · | 1.6 | -3.9 | · | · | · | ·
COc1ccc(Br)cc1/C=c1\sc2nc(-c3ccco3)nn2c1=O | -3.0 | -3.7 | 1.1* | 2.8 | -2.0 | -0.6 | 106.9 | 0.0 | 109.4 | -0.1
COC/C=C/C1=CC2=CC(=O)C(C)(OC(=O)c3cnc4ccccc4n3)C(=O)C2=CN1Cc1ccc(OC)cc1 (configuration not stated) | 13.4 | 2.2 | 0.6* | 3.3 | -0.9 | 0.0 | 120.7 | 0.7 | 114.3 | 0.1
CCC(Sc1nncn1C)C(=O)Nc1ccccc1OC (configuration not stated) | -9.9 | -3.8 | 0.5* | · | 0.5 | -1.8 | 106.2 | -0.2 | 95.6 | 0.5
Cc1ccc(S(=O)(=O)c2cc3c(=O)n4ccccc4nc3n(CCc3ccccc3)c2=N)cc1 | 13.0 | 7.9 | 0.4* | · | -2.1 | 0.7 | 107.9 | -0.2 | 116.5 | 0.1
SMILES | Calb FLC | GalR3 antag | Efflux pump mplx | TAG inh | MC4R ag barr | MC4R antag cAMP | Yeast cmpd fluor | Mdr1 pump inh | Cdr2 pump inh | CaCdr1 efflux inh
Cc1cc(=O)n2c(C(=O)Nc3ccc(C)c(C)c3)c(C(=O)Nc3ccccc3)sc2n1 | 13.9 | -5.1 | -0.2 | -1.0 | -1.6 | 12.1 | · | · | · | ·
C=CCn1c(=S)[nH]c2sccc2c1=O | -4.4 | 5.2 | 0.8* | -2.0 | -4.2 | -3.4 | 94.8 | -0.2 | 98.5 | 0.0
O=C(NCc1ccccc1)[C@H]1CCCN1C(=O)[C@H]1CCCN1C(=O)c1ccc(Cl)cc1 | · | -6.5 | · | · | · | · | · | · | · | ·
COc1ccc(-c2cc(C(=O)NCCN3CCOCC3)c3ccccc3n2)cc1 | 2.4 | 0.6 | -0.1 | 17.1 | 1.4 | -1.0 | 107.9 | -0.2 | 106.0 | 0.0
Cc1ccc(-c2nc3s/c(=C\c4ccco4)c(=O)n3n2)cc1 | -8.1 | -0.3 | 0.8* | · | -2.5 | 3.7 | 97.2 | 0.0 | 97.5 | -0.1
CSCCC(c1nc2ccccc2[nH]1)n1c(/C=C/c2ccc(Cl)cc2)nc2ccccc21 (configuration not stated) | · | -6.8 | · | · | · | · | · | · | · | ·
O=C(N/N=C/c1ccc(Cl)cc1Cl)c1ccncc1 | 1.1 | -3.2 | 0.3 | · | -2.0 | 2.2 | · | · | · | ·
Oc1c(C(c2ccccn2)N2CCC(Cc3ccccc3)CC2)cc(Cl)c2cccnc12 (configuration not stated) | 105.0* | -5.4 | 52.7* | · | · | · | 97.8 | -0.3 | 108.3 | 0.0
O=C1/C(=C/c2cccs2)SC(=S)N1NS(=O)(=O)c1ccccc1 | 50.1 | 5.5 | -0.1 | -1.0 | -0.6 | 7.6 | 80.1 | 0.0 | 80.5 | -0.1
CCN1CCN(CC(=O)Nc2cc(C(F)(F)F)ccc2OCCOC)CC1 | 2.0 | 8.2 | 1.3* | -4.6 | 0.5 | -4.0 | 104.5 | -0.5 | 107.2 | -0.1
COc1ccc(S(=O)(=O)N/N=C(/C)c2ccncc2)cc1 | 4.0 | -2.1 | 5.7* | -11.5 | -0.1 | 0.9 | 101.4 | -0.1 | 114.3 | -0.1
O=C(CSc1nnc(-c2ccccc2O)n1Cc1ccccc1)NNC(=O)c1ccccc1O | ? | 0.0 | 29.0* | 8.4 | 0.0 | 2.4 | 90.8 | -0.1 | 97.5 | -0.1
Cc1ccc(OC(=O)CCC(=O)Nc2ccc(C)c(C)c2)cc1 | -3.9 | 1.1 | 0.0 | 2.2 | -0.9 | 0.3 | · | · | · | ·
